Activity calls are given as the source filed them. Cut-off read from the data, not from the text of the source, unless noted: active = inhibition above about 30%; inactive = the rest.
Tests used:
[1] = reducers of endogenous Her2 protein level, primary screen, SKBR3 breast tumor cells, AlphaScreen, ATP viability (AID 461;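 active = Her2 level under about 52% in both replicate screens, with viability over 70% of control, limit read from the data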;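 for Her2 level: lower value means less Her2 protein in the cells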;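 for viability: percent of carrier control wells set as 100% viability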); conditions: 18-24 h, measured here: SKBR3 viability, ATP luminescence, at 10 µM
[2] = target: Receptor tyrosine-protein kinase erbB-2 (Homo sapiens) (UniProt P04626); assay: as above; conditions: 18-24 h, at 10 µM, stronger effect = lower value
Receptor tyrosine-protein kinase erbB-2 (Homo sapiens), sequence (P04626 whole entry, looked up): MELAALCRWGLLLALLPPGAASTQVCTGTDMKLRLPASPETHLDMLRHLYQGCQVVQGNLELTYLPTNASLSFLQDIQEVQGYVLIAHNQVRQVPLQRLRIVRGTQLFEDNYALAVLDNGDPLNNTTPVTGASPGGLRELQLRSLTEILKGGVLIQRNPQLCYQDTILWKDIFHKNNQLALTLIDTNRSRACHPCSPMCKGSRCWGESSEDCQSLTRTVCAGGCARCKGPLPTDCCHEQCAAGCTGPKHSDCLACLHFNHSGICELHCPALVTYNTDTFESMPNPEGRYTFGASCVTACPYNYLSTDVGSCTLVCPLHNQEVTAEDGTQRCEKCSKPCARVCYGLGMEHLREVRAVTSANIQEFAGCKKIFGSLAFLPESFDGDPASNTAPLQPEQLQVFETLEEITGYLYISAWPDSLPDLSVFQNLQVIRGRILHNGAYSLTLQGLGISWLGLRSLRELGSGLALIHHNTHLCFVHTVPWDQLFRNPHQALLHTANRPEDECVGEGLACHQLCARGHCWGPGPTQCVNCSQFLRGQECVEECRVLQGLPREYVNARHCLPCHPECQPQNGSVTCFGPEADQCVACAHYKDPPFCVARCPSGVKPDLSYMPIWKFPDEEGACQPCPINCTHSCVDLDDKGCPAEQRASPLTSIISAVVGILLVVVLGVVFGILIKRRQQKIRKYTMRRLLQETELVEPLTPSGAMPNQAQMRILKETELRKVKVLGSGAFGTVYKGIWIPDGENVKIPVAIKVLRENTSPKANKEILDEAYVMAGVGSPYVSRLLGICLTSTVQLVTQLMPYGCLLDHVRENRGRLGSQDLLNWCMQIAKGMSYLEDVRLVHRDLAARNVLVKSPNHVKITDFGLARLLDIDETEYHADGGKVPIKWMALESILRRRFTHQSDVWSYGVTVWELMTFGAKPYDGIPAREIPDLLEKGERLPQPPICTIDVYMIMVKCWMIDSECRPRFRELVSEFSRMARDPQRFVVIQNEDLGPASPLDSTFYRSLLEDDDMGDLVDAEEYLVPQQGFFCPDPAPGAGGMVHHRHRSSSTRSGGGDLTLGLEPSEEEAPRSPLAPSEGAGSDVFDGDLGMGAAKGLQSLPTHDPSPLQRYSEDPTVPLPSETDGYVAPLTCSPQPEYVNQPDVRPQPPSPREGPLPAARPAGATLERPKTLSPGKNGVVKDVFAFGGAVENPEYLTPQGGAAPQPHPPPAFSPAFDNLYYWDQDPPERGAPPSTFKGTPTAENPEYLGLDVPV

[3] = SK-BR-3 cell growth inhibitors, pilot screen, 24 h, human (AID 572;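 active = viability at or below 10% of carrier control in both of two separate runs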;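 note: compound exposure lasted between 18 and 24 h rather than exactly 24 h; 100% = carrier-treated control wells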); conditions: SK-BR-3 viability, CellTiter-Glo luminescence, at 10 µM, stronger effect = lower value
[4] = HUVEC growth inhibition – cell-based, human, primary screen (AID 575;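 active = viability at or below 30% in both replicate assays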;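 note: 100% = median of untreated cell wells with 0.1% DMSO on each plate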); conditions: HUVEC proliferation, CellTiter-Glo luminescence, 72 h; at 10 µM; stronger effect = lower value
Method in brief: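 Assay system: Primary human umbilical vein endothelial cells | Quantity: 1250 cells per well | Medium: Supplemented EBM, 2% fetal bovine serum | Detection: CellTiter-Glo luminescence measuring cellular ATP | Read-out: % viability vs DMSO wells | Plate: Collagen-coated 384-well format | Times: 72 h exposure, 37 °C, 5% CO2, 30 min RT equilibration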

[5] = growth inhibitors of H69AR lung tumor, primary screen, human, duplicate replicates (AID 580;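 active = viability at or under a set limit in both replicates, limit being median viability minus 3 SD, cut at about 48% in these data, passing the limit was not always enough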;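 note: 100% = mean luminescence of untreated wells and 0% = no signal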); conditions: H69AR lung tumor cells viability, ATP luminescence, 72 h; at 10 µM; stronger effect = lower value
[6] = reversal of MRP1-mediated doxorubicin resistance, pilot screen, H69AR cells, doxorubicin co-treatment (AID 601;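 active = viability loss from added drug above about 55%, and viability with drug at most 40%, in both replicates, limit read from the data, passing the limit was not always enough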); conditions: CellTiter-Glo, 72 h, at 10 µM; for differential viability (reversal): stronger effect = higher value
[7] = 384-well plate pilot, post-Golgi transport modulator project, inhibition of yeast transport mutant growth (AID 636; in the data active = inhibition above about 31%); conditions: absorbance 615 nm, about 18 h, stronger effect = higher value
[8] = growth suppression of yeast trafficking mutant, preliminary HTS, modulators of trafficking downstream of Golgi apparatus project, 1536-format plate, OD 615 nm (AID 637); conditions: yeast transport mutant growth, absorbance 615 nm, 18 h; stronger effect = higher value
[9] = H69AR cells + 2 uM doxorubicin, measured here: viability with 2 uM doxorubicin, stronger effect = lower value
[10] = H69AR cells, compound alone cytotoxicity

SMILES	viability [1] [%]	Her2 level [2]	viability [3]	viability [4]	viability [5]	differential viability (reversal) ([6]; H69AR cells + 2 uM doxorubicin)	viability [6, 9] [%]	viability [6, 10] [%]	inhibition [7]	inhibition [8]
O=C(NCc1ccccn1)c1ccc2nc(-c3ccco3)c(-c3ccco3)nc2c1	101	90.5% (inactive)	101% (inactive)	111% (inactive)	73.8% (inactive)	-5.92% (inactive)	79.8	73.8	-5.66% (inactive)	2.13% (inactive)
C=CCNC(=O)CNS(=O)(=O)c1ccc(F)cc1	87	95.5% (inactive)	87% (inactive)	92.5% (inactive)	95.4% (inactive)	1.88% (inactive)	93.6	95.4	-1.45% (inactive)	0% (inactive)
CCCOC(=O)/C(C(N)=NCc1ccccc1)=C(\O)OCCC	82	95% (inactive)	82% (inactive)	82.6% (inactive)	88.8% (inactive)	-4.66% (inactive)	93.4	88.8	1.3% (inactive)	-2.79% (inactive)
COc1ccc(C(O)Cn2c(=N)n(CCCN(C)C)c3ccccc32)cc1 (stereo not given)	78.5	102% (inactive)	78.5% (inactive)	90.3% (inactive)	97.5% (inactive)	6.39% (inactive)	91.1	97.5	-0.26% (inactive)	-6.51% (inactive)
CC1c2nc3ccccc3n2C(CC(=O)NCc2ccccn2)C(=O)N1Cc1ccccc1 (stereo not given)	110	72% (inactive)	110% (inactive)	96.3% (inactive)	92.8% (inactive)	7.24% (inactive)	85.5	92.8	-1.58% (inactive)	1.59% (inactive)
CC(C)(C)OC(=O)N1CCOCCOCCN(C(=O)OC(C)(C)C)CCOCCOCC1	97.5	112% (inactive)	97.5% (inactive)	83% (inactive)	93.4% (inactive)	-2.94% (inactive)	96.4	93.4	-3.16% (inactive)	5.74% (inactive)
CCOC(=O)c1sc(NC(=O)CSc2nnnn2-c2ccccc2)c(C(=O)OCC)c1C	80	85% (inactive)	80% (inactive)	36.6% (inactive)	65.7% (inactive)	19.6% (inactive)	46.1	65.7	4.68% (inactive)	-6.83% (inactive)
CC(=O)c1cccc(NC(=O)NCc2ccccn2)c1	91	87% (inactive)	91% (inactive)	92% (inactive)	97.6% (inactive)	6.09% (inactive)	91.5	97.6	-4.47% (inactive)	-4.17% (inactive)
CC(=O)CCc1ccc(OCCCCn2cncn2)cc1	113	105% (inactive)	113% (inactive)	98.2% (inactive)	92.9% (inactive)	3.28% (inactive)	89.6	92.9	-4.94% (inactive)	1.59% (inactive)
Cc1cnc(C(=O)Nc2ccc(N3CCN(C(=O)OC(C)(C)C)CC3)cc2)cn1	109	106% (inactive)	109% (inactive)	100% (inactive)	115% (inactive)	15.1% (inactive)	99.9	115	-5.84% (inactive)	-6.51% (inactive)
CN(C)Cc1cn(CCC(=O)O)c2ccccc12	96	106% (inactive)	96% (inactive)	88.5% (inactive)	101% (inactive)	2.96% (inactive)	98.2	101	-1.22% (inactive)	-1.8% (inactive)
COCCNC(=O)CCCCCN1C(=O)CCC1=O	108	79.5% (inactive)	108% (inactive)	105% (inactive)	94.8% (inactive)	10.4% (inactive)	84.4	94.8	-8.65% (inactive)	4.76% (inactive)
CCOC(=O)c1ccc(NS(=O)C23CC4CC(CC(C4)C2)C3)cc1 (stereo not given)	95.5	82% (inactive)	95.5% (inactive)	74% (inactive)	87.6% (inactive)	-4.57% (inactive)	92.2	87.6	-7.57% (inactive)	3.28% (inactive)
CCN(CC)C(=O)c1ccc(NS(=O)(=O)c2ccccc2)cc1	89.5	130% (inactive)	89.5% (inactive)	111% (inactive)	86.1% (inactive)	-1.12% (inactive)	87.3	86.1	-1.32% (inactive)	-3.44% (inactive)
Cc1nn(-c2ccccc2)c2c1C(O)n1c(nc3ccccc31)S2 (stereo not given)	91	77.5% (inactive)	91% (inactive)	50.9% (inactive)	26.2% (active)	-8.14% (inactive)	34.4	26.2	-6.85% (inactive)	-0.79% (inactive)
Cn1cccc1Cc1nnc(SCC(=O)Nc2ccccc2F)n1CCc1ccccc1	78.5	91% (inactive)	78.5% (inactive)	89.4% (inactive)	83.7% (inactive)	1.68% (inactive)	82.1	83.7	1.15% (inactive)	2.67% (inactive)
CCOC(=O)C1CCN(Cc2ccc(C(=O)OC)cc2)CC1	93.5	106% (inactive)	93.5% (inactive)	87% (inactive)	87.4% (inactive)	4.25% (inactive)	83.2	87.4	-4.08% (inactive)	-1.8% (inactive)
Cn1c(C(=O)NCCC2=CCCCC2)cc2c(=O)n3ccccc3nc21	88	98.5% (inactive)	88% (inactive)	95.5% (inactive)	96.1% (inactive)	15.7% (inactive)	80.4	96.1	0.26% (inactive)	-1.97% (inactive)
Cc1sc2nc(SCc3nc4ccccc4[nH]3)n(Cc3ccco3)c(=O)c2c1C	96.5	92.5% (inactive)	96.5% (inactive)	91.7% (inactive)	84.6% (inactive)	8.02% (inactive)	76.6	84.6	-0.13% (inactive)	-1.8% (inactive)
O=C(CSc1nnnn1C1CCCC1)NCc1ccc2c(c1)OCO2	86	89% (inactive)	86% (inactive)	93.7% (inactive)	102% (inactive)	3.33% (inactive)	98.6	102	-6.22% (inactive)	2.46% (inactive)
CCCn1c(SCC(=O)Nc2nnc(-c3ccccc3)s2)nnc1-c1ccccn1	98.5	112% (inactive)	98.5% (inactive)	84.6% (inactive)	102% (inactive)	5.49% (inactive)	96.8	102	-2.7% (inactive)	25% (inactive)
Cc1ccccc1OCc1nc2ccccc2c(=O)n1/N=C/c1ccco1	102	100% (inactive)	102% (inactive)	71% (inactive)	104% (inactive)	8.3% (inactive)	95.3	104	0.53% (inactive)	-2.9% (inactive)
Cc1n[nH]c(C)c1S(=O)(=O)Nc1ccc2c(c1)OCCO2	93	98.5% (inactive)	93% (inactive)	104% (inactive)	104% (inactive)	14.9% (inactive)	89.3	104	-3.42% (inactive)	-4.29% (inactive)
Cc1ccc(S(=O)(=O)N(C)c2ccc(OCC(=O)OCc3c(C)noc3C)cc2)cc1	92.5	97% (inactive)	92.5% (inactive)	95.4% (inactive)	105% (inactive)	6.56% (inactive)	98.6	105	-1.71% (inactive)	-10.3% (inactive)
Cc1ccc(C)c(N2CCN(Cc3nnnn3C3CCCCC3)CC2)c1	94	91% (inactive)	94% (inactive)	78.1% (inactive)	71% (inactive)	-9.05% (inactive)	80	71	-3.25% (inactive)	3.49% (inactive)
Cc1ccc(C)c2[nH]c(=O)c(CCNC(=O)c3ccc(Br)o3)cc12	87	87% (inactive)	87% (inactive)	72.8% (inactive)	89.3% (inactive)	5.93% (inactive)	83.4	89.3	-7.81% (inactive)	-4.6% (inactive)
COc1ccccc1C1/C(=C(/O)c2ccccc2)C(=O)C(=O)N1CC(C)C (stereo not given)	104	89.5% (inactive)	104% (inactive)	81.4% (inactive)	82.1% (inactive)	-2.33% (inactive)	84.4	82.1	-2.47% (inactive)	5.24% (inactive)
O=C(Cc1ccc(Br)cc1)N1CCCCCC1	108	106% (inactive)	108% (inactive)	115% (inactive)	97.9% (inactive)	8.29% (inactive)	89.6	97.9	-4.08% (inactive)	-0.49% (inactive)

Source: PubChem BioAssay
